ChEMBL document CHEMBL2375229, “Synthesis and biological activities of some novel aminomethyl derivatives of 4-substituted-5-(2-thienyl)-2,4-dihydro-3H-1,2,4-triazole-3-thiones” (2013)
Values after ≈ are worked out from the molar mass of the structure shown.

Tests used:
Type in all cases: functional
Aspergillus fumigatus = experiment: Antifungal activity against Aspergillus fumigatus NCIM 902 assessed as growth inhibition after 3 to 4 days by serial plate dilution method
How it was run: (§1)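 Agar of peptone, D-glucose and agar at pH 5.7, lawned with saline spore suspension and dried 1 h at 37 °C. Compounds in DMSO added to punched wells, DMSO solvent control. Triplicate plates held at 37 °C for 3–4 days. […] Ciclopiroxolamine standard.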

Aspergillus flavus = experiment: Antifungal activity against Aspergillus flavus NCIM 524 assessed as growth inhibition after 3 to 4 days by serial plate dilution method; how it was run: as §1
[1] = system: Trichophyton mentagrophytes; experiment: Antifungal activity against Trichophyton mentagrophytes assessed as growth inhibition after 3 to 4 days by serial plate dilution method; how it was run: as §1
Talaromyces marneffei = experiment: Antifungal activity against Penicillium marneffei assessed as growth inhibition after 3 to 4 days by serial plate dilution method; how it was run: as §1
[2] = system: Radical scavenging activity; experiment: Antioxidant activity of the compound assessed as DPPH free radical scavenging activity at 312.5 uM after 60 mins by spectrophotometric analysis relative to control
How it was run: (§2)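 DPPH• and sample stocks made in DMSO. DPPH• mixed with sample at several concentrations and brought to 4.0 mL in DMSO. Incubated 60 min at 25 °C in the dark, then absorbance read at 517 nm with solvent correction. Scavenging % = (A0−As)/A0×100 against a DPPH-only control. Ascorbic acid standard. Mean ± SD, n = 3.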

[3] = system: Radical scavenging activity; experiment: Antioxidant activity of the compound assessed as DPPH free radical scavenging activity at 250 uM after 60 mins by spectrophotometric analysis relative to control; how it was run: as §2
[4] = system: Radical scavenging activity; experiment: Antioxidant activity of the compound assessed as DPPH free radical scavenging activity at 125 uM after 60 mins by spectrophotometric analysis relative to control; how it was run: as §2
[5] = system: Radical scavenging activity; experiment: Antioxidant activity of the compound assessed as DPPH free radical scavenging activity at 187.5 uM after 60 mins by spectrophotometric analysis relative to control; how it was run: as §2
[6] = system: Radical scavenging activity; experiment: Antioxidant activity of the compound assessed as DPPH free radical scavenging activity at 62.5 uM after 60 mins by spectrophotometric analysis relative to control; how it was run: as §2
Staphylococcus aureus = experiment: Antibacterial activity against Staphylococcus aureus ATCC 25923 assessed as growth inhibition after 3 to 4 days by serial plate dilution method
How it was run: (§3)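 Serial dilution in Mueller-Hinton broth adjusted to pH 5.0 with phosphate buffer. Standardized bacterial suspension inoculated, 16-18 h at 37 °C. Agar-well plates also used: compounds in DMSO added to punched wells, DMSO solvent control, triplicate plates held at 37 °C for 3–4 days. MIC taken as lowest concentration with no visible growth. Range tested 1.56–25 µg/mL. Ciprofloxacin standard.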

Pseudomonas aeruginosa = experiment: Antibacterial activity against Pseudomonas aeruginosa ATCC 27853 assessed as growth inhibition after 3 to 4 days by serial plate dilution method; how it was run: as §3
Klebsiella pneumoniae = experiment: Antibacterial activity against Klebsiella pneumoniae assessed as growth inhibition after 3 to 4 days by serial plate dilution method; how it was run: as §3
Escherichia coli = experiment: Antibacterial activity against Escherichia coli ATCC 25922 assessed as growth inhibition after 3 to 4 days by serial plate dilution method; how it was run: as §3

Compound	MIC (Aspergillus fumigatus) [µg/mL]	MIC (Aspergillus flavus) [µg/mL]	MIC [1] [µg/mL]	MIC (Talaromyces marneffei) [µg/mL]	inhibition [2] [%]	inhibition [3] [%]	inhibition [4] [%]	inhibition [5] [%]	inhibition [6] [%]	MIC (Staphylococcus aureus) [µg/mL]	MIC (Pseudomonas aeruginosa) [µg/mL]	MIC (Klebsiella pneumoniae) [µg/mL]	MIC (Escherichia coli) [µg/mL]
Cc1cc(C2CCCCC2)n(O)c(=O)c1.NCCO [CICLOPIROX OLAMINE]	6.25	3.12	3.12	6.25	–	–	–	–	–	–	–	–	–
CCn1c(-c2cccs2)nn(CN2CCN(c3cccc(C(F)(F)F)c3)CC2)c1=S	6.25 (≈ 13.8 µM)	3.12 (≈ 6.88 µM)	3.12 (≈ 6.88 µM)	6.25 (≈ 13.8 µM)	81.6	80.2	61.1	71.3	52	1.56 (≈ 3.44 µM)	3.12 (≈ 6.88 µM)	3.12 (≈ 6.88 µM)	3.12 (≈ 6.88 µM)
C=CCn1c(-c2cccs2)n[nH]c1=S	25 (≈ 112 µM)	12 (≈ 53.7 µM)	12 (≈ 53.7 µM)	25 (≈ 112 µM)	68.8	55.5	45.2	47.4	40.7	25 (≈ 112 µM)	12 (≈ 53.7 µM)	25 (≈ 112 µM)	12 (≈ 53.7 µM)
CCn1c(-c2cccs2)nn(CN2CCOCC2)c1=S	3.12 (≈ 10 µM)	1.56 (≈ 5.02 µM)	1.56 (≈ 5.02 µM)	3.12 (≈ 10 µM)	93.6	88.6	69.8	82.8	60.4	3.12 (≈ 10 µM)	6.25 (≈ 20.1 µM)	6.25 (≈ 20.1 µM)	6.25 (≈ 20.1 µM)
CCCN(CCC)Cn1nc(-c2cccs2)n(-c2ccccc2)c1=S	12 (≈ 32.2 µM)	6.25 (≈ 16.8 µM)	6.25 (≈ 16.8 µM)	12 (≈ 32.2 µM)	–	81.4	62.6	72.1	52.1	6.25 (≈ 16.8 µM)	12 (≈ 32.2 µM)	6.25 (≈ 16.8 µM)	12 (≈ 32.2 µM)
C=CCn1c(-c2cccs2)nn(CN2CCOCC2)c1=S	3.12 (≈ 9.68 µM)	1.56 (≈ 4.84 µM)	1.56 (≈ 4.84 µM)	3.12 (≈ 9.68 µM)	95	89.9	71.2	83.1	62.3	3.12 (≈ 9.68 µM)	6.25 (≈ 19.4 µM)	6.25 (≈ 19.4 µM)	6.25 (≈ 19.4 µM)
CCn1c(-c2cccs2)n[nH]c1=S	25 (≈ 118 µM)	12 (≈ 56.8 µM)	12 (≈ 56.8 µM)	25 (≈ 118 µM)	62.1	53.3	47.1	49.6	36.4	12 (≈ 56.8 µM)	12 (≈ 56.8 µM)	12 (≈ 56.8 µM)	12 (≈ 56.8 µM)
C=CCn1c(-c2cccs2)nn(CN2CCN(c3ccccc3)CC2)c1=S	6.25 (≈ 15.7 µM)	3.12 (≈ 7.85 µM)	3.12 (≈ 7.85 µM)	6.25 (≈ 15.7 µM)	91.6	84.1	64.4	75	54	6.25 (≈ 15.7 µM)	12 (≈ 30.2 µM)	6.25 (≈ 15.7 µM)	12 (≈ 30.2 µM)
S=c1[nH]nc(-c2cccs2)n1-c1ccccc1	25 (≈ 96.4 µM)	12 (≈ 46.3 µM)	12 (≈ 46.3 µM)	25 (≈ 96.4 µM)	65.1	51.2	45.7	47.9	36.1	12 (≈ 46.3 µM)	12 (≈ 46.3 µM)	12 (≈ 46.3 µM)	12 (≈ 46.3 µM)
C=CCn1c(-c2cccs2)nn(CN2CCC(C)CC2)c1=S	12 (≈ 35.9 µM)	6.25 (≈ 18.7 µM)	6.25 (≈ 18.7 µM)	12 (≈ 35.9 µM)	72.4	69.7	53.5	68.1	50.1	1.56 (≈ 4.66 µM)	3.12 (≈ 9.33 µM)	3.12 (≈ 9.33 µM)	3.12 (≈ 9.33 µM)
S=c1n(CN2CCOCC2)nc(-c2cccs2)n1-c1ccccc1	3.12 (≈ 8.7 µM)	1.56 (≈ 4.35 µM)	1.56 (≈ 4.35 µM)	3.12 (≈ 8.7 µM)	–	87.2	68.4	79.2	59.1	12 (≈ 33.5 µM)	6.25 (≈ 17.4 µM)	6.25 (≈ 17.4 µM)	6.25 (≈ 17.4 µM)
CCn1c(-c2cccs2)nn(CN2CCC(C)CC2)c1=S	12 (≈ 37.2 µM)	6.25 (≈ 19.4 µM)	6.25 (≈ 19.4 µM)	12 (≈ 37.2 µM)	71.3	67.6	52.5	65.2	49.2	1.56 (≈ 4.84 µM)	3.12 (≈ 9.67 µM)	3.12 (≈ 9.67 µM)	3.12 (≈ 9.67 µM)
O=C1O[C@H]([C@@H](O)CO)C(O)=C1O	–	–	–	–	91.7	85.8	65	75.2	55.1	–	–	–	–
CCn1c(-c2cccs2)nn(CN2CCN(Cc3ccccc3)CC2)c1=S	6.25 (≈ 15.6 µM)	3.12 (≈ 7.81 µM)	3.12 (≈ 7.81 µM)	6.25 (≈ 15.6 µM)	90.9	83.1	63.2	74.5	53.5	6.25 (≈ 15.6 µM)	12 (≈ 30 µM)	6.25 (≈ 15.6 µM)	12 (≈ 30 µM)
O=C(O)c1cn(C2CC2)c2cc(N3CCNCC3)c(F)cc2c1=O [CIPROFLOXACIN]	–	–	–	–	–	–	–	–	–	3.12 (≈ 9.42 µM)	–	6.25 (≈ 18.9 µM)	–
CCn1c(-c2cccs2)nn(CN2CCN(c3ccccc3)CC2)c1=S	6.25 (≈ 16.2 µM)	3.12 (≈ 8.09 µM)	3.12 (≈ 8.09 µM)	6.25 (≈ 16.2 µM)	90.2	82.5	63.1	72.7	52.2	6.25 (≈ 16.2 µM)	12 (≈ 31.1 µM)	6.25 (≈ 16.2 µM)	12 (≈ 31.1 µM)
CC1CCN(Cn2nc(-c3cccs3)n(-c3ccccc3)c2=S)CC1	12 (≈ 32.4 µM)	6.25 (≈ 16.9 µM)	6.25 (≈ 16.9 µM)	12 (≈ 32.4 µM)	–	66.9	51.1	61.1	44.7	1.56 (≈ 4.21 µM)	3.12 (≈ 8.42 µM)	3.12 (≈ 8.42 µM)	3.12 (≈ 8.42 µM)
